The source made the active and inactive calls. The rule behind the calls is not given here.
What was measured:
DU-145 [1] = assay: Cytotoxicity against human DU145 cells after 96 hrs by trypan blue exclusion assay; type: functional, cell-based; settings: Homo sapiens, DU-145, 96 h
Outline: (§1)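 Cells grown in DMEM or RPMI with 10% FBS and penicillin-streptomycin, seeded at 1.0 × 10⁵ cells/mL/well in 6-well dishes. Compound added at a range of concentrations 24 h after seeding. Viable cells counted by trypan blue exclusion from duplicate wells after 96 h of exposure; dose-response end point.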

[2] = Cytotoxicity against human COLO320 cells after 96 hrs by trypan blue exclusion assay; type: functional, cell-based; settings: COLO 320, 96 h; outline: as §1
LP-1 = assay: Cytotoxicity against human LP-1 cells after 96 hrs by trypan blue exclusion assay; type: functional, cell-based; settings: LP-1, 96 h; outline: as §1
[3] = Cytotoxicity against human NAMALWA cells after 96 hrs by trypan blue exclusion assay; type: functional, cell-based; settings: NAMALVA; outline: as §1
[4] = Cytotoxicity against multidrug-resistant human 2008/17/4 cells assessed as cell viability after 96 hrs by trypan blue exclusion; type: functional, cell-based
Outline: (§2)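 Cells grown in DMEM or RPMI with 10% FBS and 1 unit/mL penicillin-streptomycin, seeded at 1.0 × 10⁵ cells/mL/well in 6-well dishes; compound added 24 h later at various concentrations. After 96 h of treatment, viable cells counted by trypan blue exclusion in duplicate wells; dose-response end point.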

HCT-116 = assay: Cytotoxicity against human HCT116 cells after 96 hrs by trypan blue exclusion assay; type: functional, cell-based; settings: HCT-116, 96 h; outline: as §1
PC-3 = assay: Cytotoxicity against human PC3 cells after 96 hrs by trypan blue exclusion assay; type: functional, cell-based; settings: PC-3, 96 h; outline: as §1
A549 [5] = assay: Cytotoxicity against human A549 cells after 96 hrs by trypan blue exclusion assay; type: functional, cell-based; settings: A549, 96 h; outline: as §1
[6] = Cytotoxicity against human RF1 cells after 96 hrs by trypan blue exclusion assay; type: functional, cell-based; settings: RF1, 96 h; outline: as §2
[7] = Cytotoxicity against human Z138C cells after 96 hrs by trypan blue exclusion assay; type: functional, cell-based; outline: as §2
MCF7 = assay: Cytotoxicity against human MCF7 cells after 96 hrs by trypan blue exclusion assay; type: functional, cell-based; settings: MCF7, 96 h; outline: as §1
AGS = assay: Cytotoxicity against human AGS cells after 96 hrs by trypan blue exclusion assay; type: functional, cell-based; outline: as §1
OPM-2 = assay: Cytotoxicity against human OPM2 cells after 96 hrs by trypan blue exclusion assay; type: functional, cell-based; settings: OPM-2, 96 h; outline: as §1
HCT-15 = assay: Cytotoxicity against human HCT15 cells after 96 hrs by trypan blue exclusion assay; type: functional, cell-based; settings: HCT-15, 96 h; outline: as §1
T47D = assay: Cytotoxicity against human T47D cells after 96 hrs by trypan blue exclusion assay; type: functional, cell-based; outline: as §2
NCI-H417 = assay: Cytotoxicity against human NCI-N417 cells after 96 hrs by trypan blue exclusion assay; type: functional, cell-based; settings: NCI-H417, 96 h; outline: as §1
CCRF-CEM = assay: Cytotoxicity against human CEM cells assessed as cell viability after 96 hrs by trypan blue exclusion; type: functional, cell-based; outline: as §1
OVCAR-3 = assay: Cytotoxicity against human OVCAR3 cells after 96 hrs by trypan blue exclusion assay; type: functional, cell-based; settings: OVCAR-3, 96 h; outline: as §1
Daudi = assay: Cytotoxicity against human Daudi cells after 96 hrs by trypan blue exclusion assay; type: functional, cell-based; outline: as §1
Raji = assay: Cytotoxicity against human Raji cells after 96 hrs by trypan blue exclusion assay; type: functional, cell-based; outline: as §2
NCI-H1975 = assay: Cytotoxicity against human NCI-H1975 cells after 96 hrs by trypan blue exclusion assay; type: functional, cell-based; settings: NCI-H1975, 96 h; outline: as §1
2008 = assay: Cytotoxicity against human 2008 cells assessed as cell viability after 96 hrs by trypan blue exclusion; type: functional, cell-based; settings: Homo sapiens, 2008, 96 h; outline: as §1
[8] = Cytotoxicity against human U87 cells after 96 hrs by trypan blue exclusion assay; type: functional, cell-based, U-87MG ATCC; settings: U-87 MG; outline: as §2
NCI-H157 = assay: Cytotoxicity against human NCI-H157 cells after 96 hrs by trypan blue exclusion assay; type: functional, cell-based; settings: NCI-H157, 96 h; outline: as §1
COLO 205 = assay: Cytotoxicity against human COLO205 cells after 96 hrs by trypan blue exclusion assay; type: functional, cell-based; settings: COLO 205, 96 h; outline: as §1
SK-BR-3 = assay: Cytotoxicity against human SKBR3 cells after 96 hrs by trypan blue exclusion assay; type: functional, cell-based; settings: SK-BR-3, 96 h; outline: as §2
SW480 = assay: Cytotoxicity against human SW480 cells after 96 hrs by trypan blue exclusion assay; type: functional, cell-based; settings: SW480, 96 h; outline: as §2
CEM/C2 = assay: Cytotoxicity against multidrug-resistant human CEM/C2 cells assessed as cell viability after 96 hrs by trypan blue exclusion; type: functional, cell-based; settings: CEM/C2, 96 h; outline: as §2
[9] = Cytotoxicity against human RF48 cells after 96 hrs by trypan blue exclusion assay; type: functional, cell-based; settings: RF48, 96 h; outline: as §2
U-266 = assay: Cytotoxicity against human U266 cells after 96 hrs by trypan blue exclusion assay; type: functional, cell-based; settings: U-266, 96 h; outline: as §2
BT-20 = assay: Cytotoxicity against human BT20 cells after 96 hrs by trypan blue exclusion assay; type: functional, cell-based; settings: BT-20, 96 h; outline: as §1
BT-474 = assay: Cytotoxicity against human BT474 cells after 96 hrs by trypan blue exclusion assay; type: functional, cell-based; settings: BT-474, 96 h; outline: as §1
K562 = assay: Cytotoxicity against human K562 cells after 96 hrs by trypan blue exclusion assay; type: functional, cell-based; settings: Homo sapiens, K562, 96 h; outline: as §1
[10] = Cytotoxicity against human […] cells after 96 hrs by trypan blue exclusion assay; type: functional, cell-based; outline: as §2
MOLT-4 = assay: Cytotoxicity against human MOLT4 cells after 96 hrs by trypan blue exclusion assay; type: functional, cell-based; settings: MOLT-4, 96 h; outline: as §1
[11] = Cytotoxicity against human MES-SA cells assessed as cell viability after 96 hrs by trypan blue exclusion; type: functional, cell-based; outline: as §1
[12] = Cytotoxicity against multidrug-resistant human MES-SA/Dx5 cells assessed as cell viability after 96 hrs by trypan blue exclusion; type: functional, cell-based; settings: MES-SA/Dx5, 96 h; outline: as §2
NCI-H187 = assay: Cytotoxicity against human NCI-H187 cells after 96 hrs by trypan blue exclusion assay; type: functional, cell-based; settings: NCI-H187, 96 h; outline: as §1
DLD-1 = assay: Cytotoxicity against human DLD1 cells after 96 hrs by trypan blue exclusion assay; type: functional, cell-based; settings: DLD-1, 96 h; outline: as §1
MIA PaCa-2 = assay: Cytotoxicity against human MIAPaCa2 cells after 96 hrs by trypan blue exclusion assay; type: functional, cell-based; settings: MIA PaCa-2, 96 h; outline: as §1
[13] = Cytotoxicity against human GRANTA-519 cells after 96 hrs by trypan blue exclusion assay; type: functional, cell-based; settings: Granta-519, 96 h; outline: as §1
DU-145 [14] = assay: Cell cycle arrest in human DU145 cells assessed as accumulation of cells containing subG1 content of DNA at 0.1 to 1 uM after 24 hrs by propidium iodide staining-based flow cytometric analysis; type: functional
Outline: (§3)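 DMEM with 10% FBS; 1.0 × 10⁶ cells/dish, treated 24 h after plating and harvested 24 h after treatment. Trypsinized cells were pooled with floating cells, PBS-washed and fixed in ice-cold 70% ethanol for ≥24 h. Cells were stained with propidium iodide plus RNase A for 30 min at 37 °C. DNA content was read by flow cytometry with cell-cycle modelling.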

DU-145 [15] = assay: Induction of apoptosis in human DU145 cells assessed as PARP1 cleavage at 0.25 to 5 uM after 48 hrs by Western blot analysis; type: functional, cell-based
Outline: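 DU145 or HFL-1 cells plated at 3.0 × 10⁶ per […], treated 24 h later with DMSO or compound for 48 h. Frozen pellets lysed in 1% NP40/PBS with protease inhibitors. Equal protein run on 10% SDS-PAGE, transferred to nitrocellulose, probed with anti-PARP antibody, ECL detection.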

A549 [16] = assay: Induction of apoptosis in human A549 cells assessed as cell viability at 0.25 uM after 24 hrs by fluorescence assay; type: functional, cell-based
Outline: (§4)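 A549 cells seeded at 3,600 cells/well in DMEM + 10% FBS, adhered overnight at 37 °C, then exposed to varying compound concentrations or DMSO for 24 h. Viability read first as fluorescence 3 h after CellTiter-Blue addition. Caspase-Glo 3/7 was then added to the same wells, developed 2 h at room temperature, and luminescence read; n=3.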

DU-145 [17] = assay: Cell cycle arrest in human DU145 cells assessed as accumulation of cells in G2/M phase after 24 hrs by propidium iodide staining-based flow cytometric analysis; type: functional; outline: as §3
A549 [18] = assay: Induction of apoptosis in human A549 cells assessed as caspase 3/7 activity at 0.25 uM after 24 hrs by luminescence assay; type: functional, cell-based; outline: as §4

Question: What does the source list for `COc1cc(OC)c(/C=C/S(=O)(=O)Cc2ccc(OC)c(N)c2)c(OC)c1`?
Answer: IC50 (DU-145 [1]): 4 nM; IC50 [2]: 3 nM; IC50 (LP-1): 3 nM; IC50 [3]: 5 nM; IC50 [4]: 3 nM; IC50 (HCT-116): 3 nM; IC50 (PC-3): 6 nM; IC50 (A549 [5]): 3 nM; IC50 [6]: 2 nM; IC50 [7]: 3 nM; IC50 (MCF7): 1 nM; IC50 (AGS): 3 nM; IC50 (OPM-2): 3 nM; IC50 (HCT-15): 3 nM; IC50 (T47D): 3 nM; IC50 (NCI-H417): 3 nM; IC50 (CCRF-CEM): 10 nM; IC50 (OVCAR-3): 3 nM; IC50 (Daudi): 3 nM; IC50 (Raji): 2 nM; IC50 (NCI-H1975): 3 nM; IC50 2008: 3 nM; IC50 [8]: 3 nM; IC50 (NCI-H157): 4 nM; IC50 (COLO 205): 5 nM; IC50 (SK-BR-3): 3 nM; IC50 (SW480): 5 nM; IC50 (CEM/C2): 10 nM; IC50 [9]: 1 nM; IC50 (U-266): 3 nM; IC50 (BT-20): 30 nM; IC50 (BT-474): 2 nM; IC50 (K562): 2.5 nM; IC50 [10]: 3 nM; IC50 (MOLT-4): 4 nM; IC50 [11]: 4 nM; IC50 [12]: 4 nM; IC50 (NCI-H187): 4 nM; IC50 (DLD-1): 5 nM; IC50 (MIA PaCa-2): 3 nM; IC50 [13]: 3 nM

Question: For `COc1cc(OC)c(/C=C/S(=O)(=O)Cc2ccc(OC)c(NCC(=O)O)c2)c(OC)c1`, which Activity (DU-145 [14]) is on record?
Answer: Its Activity is “Active”.

Question: And the Activity (DU-145 [15])?
Answer: Its Activity is “Active”.

Question: What about the Activity (A549 [16]) of the same compound?
Answer: Its Activity is “Active”.

Question: And the Activity (DU-145 [17])?
Answer: The Activity was “Dose-dependent effect”.

Question: And the Activity (A549 [18])?
Answer: Its Activity is “Active”.
